# High-throughput results: PubChem BioAssay, several laboratories
# TPT1 inhibitor – blocks Candida albicans tRNA 2'-phosphotransferase; recombinant caTPT1, FP RNA substrate dephosphorylation; inhibition, % at 5 µM; 300,000 tested, 0.81% active;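 active means inhibition above the mean of all tested compounds plus 3 SD, set per screening campaign, cut at about 24% in these data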;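 further: plate controls were DMSO alone for no effect and ferristatin control at 100 nM for full effect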
# CSN deneddyl inh – inhibitors of human CSN-mediated cullin deneddylation | Q92905 | Purified CSN, SCF-Nedd8-OG deneddylation, fluorescence polarization | inhibition, % at 12.5 µM | 360,000 tested, 0.38% active;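 active means pattern-corrected inhibition above about 35%, with an unprinted fluorescence ratio check between 0.5 and 1.5, limit read from the data, passing the limit was not always enough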;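 further: 0% = enzyme with substrate and 100% = substrate without enzyme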
#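 Test system: Human Csn5 produced in HEK293T cells | Compound: 12.5 µM single point | Times: 90 min, room temperature | Signal: Fluorescence polarization readout | Read-out basis: % inhibition of substrate cleavage by Csn5 | Controls: no-enzyme wells high, enzyme-with-substrate wells low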
# CRFBP-R2 block – blocks CRF-induced signaling of the CRF-BP/CRF-R2 complex; AID 588475; HEK293 CRF-R2/CRF-BP, CRF-induced calcium fluorescence; inhibition, % at 11.8 µM; 350,000 tested, 0.59% active;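 active means inhibition of the ligand-induced calcium signal above about 50% at the single tested concentration, limit read from the data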
# CRFBP-R2 agonist – agonists of human CRF-binding protein/CRF-R2 receptor complex. HEK293 CRF-R2/CRF-BP, calcium dye fluorescence (FLIPR); percent of saturating CRF peptide response. activation, % at 13.2 µM. AID 588473. 350,000 tested, 0.46% active;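 active means activation of at least 50%, plus an integration ratio under a set limit after plate pattern correction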;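 further: plate controls were neutral control wells without compound for no effect and CRF at EC100 for full effect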
# HNF4A DNA FP – change in binding of human HNF4 alpha to DNA; AID 1224865; 360,000 tested, 0.3% active; HNF4a-FITC DNA binding, fluorescence polarization, 1 h; P41235; activity change, % at 10 µM; in the data active means activity change above about 30%, passing the limit was not always enough
# Rpn11 inh – Rpn11 (human) deubiquitinase inhibition | O00487 | human 26S proteasome, Ub4-pepOG fluorescence polarization; 20S core pre-blocked with epoxomicin | calls only at 20 µM | 360,000 tested, 0.59% active;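 active means inhibition at 20 µM, scaled to each plate's controls, above about 33%, limit read from the data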
# CSN deneddyl val – Csn5 (human) deneddylation inhibition, single-concentration validation; shares compounds with CSN deneddyl inh; Csn5 deneddylation of SCF-Nedd8OG, fluorescence polarization, 90 min; inhibition, % at 16.6 µM; 540 tested, 62% active; AID 720654; in the data active means inhibition above about 50%;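 further: 0% = DMSO with enzyme and 100% = no enzyme wells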
# MMP-2 counter – MMP-2 (human) inhibition, counter-screen for CSN hits. shares compounds with CSN deneddyl inh. recombinant MMP-2, FRET substrate fluorescence, 60 min. inhibition, % at 16.6 µM. 540 tested, 33% active;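 active means corrected plate-normalized z-score of 5 or more, or -5 or less, or inhibition of 15% or more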;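 further: plate controls were DMSO wells with enzyme for no effect and buffer wells lacking MMP-2 for full effect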
# Thrombin cntr – blocks bovine thrombin in a CSN deneddylation counter-screen; shares compounds with CSN deneddyl inh; 540 tested, 49% active; inhibition, % at 16.6 µM; bovine thrombin cleavage of Ub4-pepOG, fluorescence polarization;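 active means inhibition at or above a set limit, with a fluorescence interference ratio between 0.5 and a set maximum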
# Target sequence (P00735 whole entry, looked up): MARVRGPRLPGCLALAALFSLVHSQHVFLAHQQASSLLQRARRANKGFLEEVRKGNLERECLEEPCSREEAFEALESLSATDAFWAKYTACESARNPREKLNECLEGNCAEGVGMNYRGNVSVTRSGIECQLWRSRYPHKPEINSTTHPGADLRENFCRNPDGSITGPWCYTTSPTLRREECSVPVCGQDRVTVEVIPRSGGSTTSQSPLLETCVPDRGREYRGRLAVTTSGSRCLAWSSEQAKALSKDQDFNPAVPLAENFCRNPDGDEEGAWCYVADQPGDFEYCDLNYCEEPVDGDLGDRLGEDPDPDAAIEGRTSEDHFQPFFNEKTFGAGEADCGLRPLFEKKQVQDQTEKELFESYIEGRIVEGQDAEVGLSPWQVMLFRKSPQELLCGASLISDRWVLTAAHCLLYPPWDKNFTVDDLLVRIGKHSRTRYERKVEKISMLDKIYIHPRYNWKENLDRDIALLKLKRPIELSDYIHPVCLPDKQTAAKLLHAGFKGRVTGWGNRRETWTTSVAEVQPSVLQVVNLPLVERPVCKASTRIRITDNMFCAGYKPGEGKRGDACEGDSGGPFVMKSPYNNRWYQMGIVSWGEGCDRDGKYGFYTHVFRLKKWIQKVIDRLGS
# Numbers without * were called inactive; i = inactive; . = not tested or not shown. An excerpt weighted towards active compounds, which were near 2.3% of everything screened.
SMILES,TPT1 inhibitor,CSN deneddyl inh,CRFBP-R2 block,CRFBP-R2 agonist,HNF4A DNA FP,Rpn11 inh,CSN deneddyl val,MMP-2 counter,Thrombin cntr
COc1cc(/C=C2\SC(=Nc3ccc(Cl)c(C(=O)O)c3)NC2=O)c(Br)c(Br)c1O,.,198*,-194,201*,76*,.,29,-101*,-84
COc1ccc(-c2csc(NC(=O)CSc3nc(C)nc4sc(C(=O)O)c(C)c34)n2)cc1,-4,51*,8,0,-1,i,-8,13,5
Cc1ccccc1NC(=O)CN1C(=O)S/C(=C\c2ccc(-c3cc(C(=O)O)ccc3C)o2)C1=O,.,71*,-11,6,6,i,.,4,8
COc1ccc2nc(N3C(=O)C(O)=C(C(=O)c4ccco4)C3c3ccc(OC)c(OC)c3)sc2c1 (stereo unspecified),.,9,45,0,3,i,.,.,.
COc1ccc(N=C2S/C(=C\c3cccs3)C(=O)N2CC(C)C)cc1,0,-3,13,1,0,i,.,.,.
O=C(CCN1C(=O)/C(=C/c2ccc(Cl)cc2)SC1=S)Nc1cccc(C(=O)O)c1,-1,2,25,0,3,i,.,.,.
COc1ccc(CNC(=O)O[C@H]2Cn3c(=O)ccc(=O)n3[C@@H]3CN(S(=O)(=O)c4ccc(C)cc4)C[C@]23O)cc1OC,.,4,2,5,-3,i,.,.,.
O=[N+]([O-])c1cc2oc3c(c2c(C=NCc2ccccc2)c1O)CCCC3,1,74*,-61,3,33,.,82*,0,18*
O=S(=O)(Nc1cccc(-n2cnnn2)c1)c1ccccc1C(F)(F)F,1,1,-6,0,-2,i,.,.,.
CN1C(=O)C2(OCC(C)([N+](=O)[O-])CO2)c2ccccc21 (stereo unspecified),1,-4,23,-4,5,i,.,.,.
C#CCN1C(=O)S/C(=C\c2ccc(-c3ccc(C(=O)O)cc3C)o2)C1=O,7,39*,-11,-4,-29,i,.,8,37*
Cc1cc(C)nc(/N=C(\N)Nc2cc([N+](=O)[O-])ccc2C)n1,-1,3,7,18,-3,i,.,.,.
CCOC(=O)/C=C(\C)Sc1cc(O)c2ccccc2c1O,.,42*,10,-2,-4,i,51*,24*,-27
COc1ccccc1/C=N/NC(=O)c1ccc(NC(=O)c2cccc([N+](=O)[O-])c2)cc1,2,.,.,.,.,.,.,.,.
COc1cc(OC)c(OC)cc1/C=C1\CCC/C(=C\c2cc(OC)c(OC)cc2OC)C1=O,.,37*,-10,13,54*,.,66*,-8,43*
O=C(/C=C/Nc1ccc(Nc2ccccc2)cc1)c1cccs1,.,37*,-25,3,57*,.,94*,7,-2
O=C(O)c1cccc(N2C(=O)/C(=C/c3ccc(SCc4ccc(Cl)cc4)o3)SC2=S)c1,.,46*,-57,17,99,.,.,-3,49*
Clc1ccc(-c2ccc(C=Nc3ccc(N4CCOCC4)cc3)o2)cc1,-1,-11,-44,34,-1,i,.,.,.
CCCCCCCCCCCCC/C=C/[C@@H](O)[C@@H](N)CO,-4,41*,-14,1,29,i,3,5,-3
Cc1ccc(N=C2NC(=O)/C(=C/C=C/c3ccco3)S2)cc1,17,49*,-17,6,0,i,93*,17*,-1
CCOC(=O)C(C)N1C(=O)S/C(=C\c2ccc(-c3ccccc3C(=O)O)o2)C1=O (stereo unspecified),3,48*,-18,6,-35,i,.,25*,9
CC1CCC(NC(=O)Cn2c(=O)oc3cc(S(=O)(=O)N4CCCC4)ccc32)CC1 (stereo unspecified),-4,3,-8,9,-1,i,.,.,.
CCC(c1nnnn1Cc1ccco1)N(CCc1ccccc1)Cc1cc2cc(C)ccc2[nH]c1=O (stereo unspecified),12,7,4,2,-1,i,.,.,.
C/C(=N\NC(=O)c1cc(-c2cccc([N+](=O)[O-])c2)n[nH]1)c1ccccc1O,1,40*,4,1,-15,i,.,5,1
O=C(Nc1ccc2oc(-c3ccccc3F)nc2c1)c1ccc([N+](=O)[O-])o1,.,40*,1,4,3,.,103*,16*,2
SMILES,TPT1 inhibitor,CSN deneddyl inh,CRFBP-R2 block,CRFBP-R2 agonist,HNF4A DNA FP,Rpn11 inh,CSN deneddyl val,MMP-2 counter,Thrombin cntr
CCOC(=O)CC1C(=O)NCCN1C(=O)c1sc2ccccc2c1Cl (stereo unspecified),0,4,-3,2,1,i,.,.,.
Cc1ccc(N(C)C(=O)CCS(=O)(=O)c2ccc3c(c2)oc(=O)n3C)cc1,0,-3,15,-1,5,i,.,.,.
Cc1cc(/C=c2\sc3nc4ccccc4n3c2=O)c(C)n1-c1ccc(C(=O)O)cc1,.,35*,21,2,-3,i,38,8,27*
Brc1ccc(-c2nn3c(-c4ccco4)nnc3s2)o1,0,41*,10,-3,-21,i,95*,14,0
CCOC(=O)/C(=C\c1ccc(N2CCC(c3ccccc3)=N2)cc1)C(C)=O,.,38*,-105,99*,22,.,20*,-58*,28*
COc1ccc(NC(=S)Nc2ccc3c(c2)c(=O)n(C)n3-c2ccccc2)cc1,.,-7,.,.,0,i,.,.,.
CCOC(=O)C1(CCc2ccccc2)CCN(Cc2ccc(OC)cc2)CC1,1,3,-8,-1,0,i,.,.,.
Cc1ccc(/C=C2\SC(=S)N(Cc3ccccc3)C2=O)o1,39*,115*,-13,0,26,.,108*,9,24*
O=C(O)CCCN1C(=O)/C(=C\C(Cl)=C\c2ccccc2)SC1=S,.,40*,-6,-4,-7,i,75*,30*,-3
CCOC(=O)c1c(NC(=O)c2nn(CC)cc2Br)sc(C)c1C,-2,3,-22,2,0,i,.,.,.
COC(=O)c1ccccc1S(=O)(=O)N1CCC(c2nc3ccccc3o2)CC1,3,2,14,-1,0,i,.,.,.
CC12CN3CC(C)(CN(C1)C3c1ccc3ccccc3c1O)C2=O (stereo unspecified),-3,4,-3,-1,3,i,.,.,.
O=S(=O)(Nc1c(S(=O)(=O)c2ccccc2)c2nc3ccccc3nc2n1C1CCCCC1)c1ccccc1,0,58*,-48,20,1,i,47,1,1
